Screens from PubChem BioAssay.
Most compounds without a hit are left out; they make up all but 3.7% or so of the library.
KCNK3 inh – human KCNK3 channel inhibition, primary screen | 340,000 tested, 0.84% active | B-score at 10 µM | CHO-KCNK3 thallium flux, FluxOR fluorescence; active compounds read low | O14649;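 active means B-score under library mean minus 4 SD, starting fluorescence ratio at most library mean plus 5 SD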;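 further: more negative B-score means stronger inhibition of thallium flux through KCNK3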
KCNQ1 block – human KCNQ1 channel inhibition. 310,000 tested, 1.3% active. P51787. B-score at 10 µM. AID 2642. CHO-K1 KCNQ1, FluxOR thallium flux fluorescence; active compounds read high;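 active means compounds whose thallium flux B-score, printed positive for inhibition, exceeds three library SD while starting fluorescence stays within three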;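 further: channel opened by potassium depolarization with thallium stimulus after 20 min compound exposure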
KCNK9 block – blocks the human KCNK9 two-pore domain potassium channel; HEK293 KCNK9, FluxOR thallium flux fluorescence; active compounds read low; B-score at 10 µM; AID 488922; 310,000 tested, 1.2% active; Q9NPC2;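 active means ratio B-score over 3 SD below the library mean, with starting fluorescence within 5 SD of its mean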;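 further: negative B-score means less thallium flux so channel inhibition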
KCNQ1 pot – potentiators or activators of human KCNQ1 potassium channel; CHO-K1 KCNQ1, thallium flux FluxOR fluorescence; active compounds read high; B-score at 10 µM; P51787; 310,000 tested, 0.35% active; AID 2648;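 active means fluorescence ratio B-score, a plate-corrected score, at least three library SD, with initial intensity B-score within 5 SD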
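System: CHO-K1 cells stably expressing KCNQ1 / Medium: assay buffer for compound exposure, DMSO matched across wells / Reagent: thallium- and potassium-containing depolarizing buffer / Compound: one concentration, matched DMSO / Incubation: 20 min compound pretreatment at room temperature / Measured by: kinetic FluxOR fluorescence, 10 s baseline plus 110 s post-stimulus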
Kir21 inh – Kir2.1 (mouse) channel inhibition | P35561 | HEK293-Kir2.1, FluxOR thallium flux fluorescence; active compounds read low | B-score at 10 µM | 310,000 tested, 0.85% active | AID 1672;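 active means fluorescence ratio B-score at or below minus 3 SD of library scores, with starting-brightness B-score within 2 SD, cut at about -4.2 in these data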;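 further: channel flux triggered by added potassium and thallium sulfate stimulus; B-score of peak minus minimum fluorescence over baseline after thallium stimulus; more negative B-score means stronger Kir2.1 block with less thallium influx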
Target sequence (P35561 whole entry, looked up): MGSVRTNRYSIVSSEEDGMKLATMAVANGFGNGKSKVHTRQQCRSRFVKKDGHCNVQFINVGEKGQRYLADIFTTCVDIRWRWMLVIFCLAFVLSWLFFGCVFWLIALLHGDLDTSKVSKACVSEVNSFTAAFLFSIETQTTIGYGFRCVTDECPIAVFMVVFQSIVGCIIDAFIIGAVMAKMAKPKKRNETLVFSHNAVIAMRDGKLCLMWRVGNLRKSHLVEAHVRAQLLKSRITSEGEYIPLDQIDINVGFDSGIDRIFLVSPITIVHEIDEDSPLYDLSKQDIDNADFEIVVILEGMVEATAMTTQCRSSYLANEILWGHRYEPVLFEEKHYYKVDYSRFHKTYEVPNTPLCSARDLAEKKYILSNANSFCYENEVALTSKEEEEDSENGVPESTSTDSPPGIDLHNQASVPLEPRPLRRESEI
hERG rescue – hERG (human) protection from proarrhythmic block; Q12809; CHO-hERG, FluxOR thallium flux, dofetilide IC70 present; 310,000 tested, 0.51% active; activation (rescue from dofetilide block), less the hit threshold, % at 10 µM; AID 1511;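 active means activation above the mean of controls blocked by dofetilide plus 5 SD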;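 further: thallium influx through hERG after potassium depolarization seen as dye fluorescence rise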
KCNK3 inh conf – human KCNK3 channel inhibition, confirmation assay; shares compounds with KCNK3 inh; CHO-KCNK3 thallium flux, FluxOR fluorescence; 0% buffer, 100% carvedilol maximal block; AID 651638; ratio percent of control, % at 10 µM; 2,400 tested, 99% active;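 active means ratio percent of control, averaged over triplicates, above buffer control mean plus 5 SD, cut at about 64% in these data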;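 further: ratio is the fluorescence rise from min to max over baseline after thallium stimulus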
KCNK3 noninduced – KCNK3 inhibitor counter-screen hit in non-induced cells; shares compounds with KCNK3 inh; non-induced KCNK3 parental cells, FluxOR thallium flux; active compounds read low; thallium flux ratio (lower = more inhibition) at 10 µM; 2,400 tested, 40% active; AID 651747;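 active means thallium flux ratio, averaged over three wells, more than 5 SD below the buffer control mean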;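 further: host cells are CHO cells without KCNK3 induction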
Of the large screens only hits and unclear results are named; the others gave an inactive call (follow-up assays come after a bar, where shown).

COc1ccc(C(=O)Nc2cccc3ccccc23)cc1	none
C[C@H](CO)N1C[C@H](C)[C@@H](CN(C)S(=O)(=O)c2ccccc2)Oc2c(NC(=O)CCC(F)(F)F)cccc2C1=O	KCNK3 inh -12 (no result: KCNQ1 block, KCNK9 block, KCNQ1 pot, Kir21 inh, hERG rescue) | KCNK3 inh conf 110 | KCNK3 noninduced inactive
CCOc1ccccc1NC(=S)NC(=O)CCCOc1ccc(Cl)cc1Cl	KCNK3 inh -11 | KCNK3 inh conf 109 | KCNK3 noninduced inactive
Cc1cccc(NC(=O)COC(=O)c2ccc(C)c(S(=O)(=O)N3CCCCC3)c2)c1	KCNK3 inh -12.5 (no result: KCNQ1 block, KCNK9 block, KCNQ1 pot, Kir21 inh, hERG rescue) | KCNK3 inh conf 97.0 | KCNK3 noninduced inactive
Cc1sc2ncnc(N3CCC(C(=O)Nc4nc(-c5cccs5)cs4)CC3)c2c1C	KCNK3 inh -8.93 | KCNK3 inh conf 94.3 | KCNK3 noninduced inactive
O=C(COc1ccc(Cl)cc1[N+](=O)[O-])N/N=C/c1cccs1	none
COC(=O)C(CCSC)NC(=O)C12CC3CC(CC(C3)C1)C2 (stereo not drawn)	none
CCc1nnc(NC(=O)c2ccc(-c3ccc([N+](=O)[O-])cc3Cl)o2)s1	none
O=C1/C(=C/c2ccc(Br)cc2)Oc2cc(O)ccc21	KCNK3 inh -12, KCNQ1 block 6 | KCNK3 inh conf 119 | KCNK3 noninduced 0.13
Cc1ccc(-c2cc(-c3ccccc3)nc(Cl)n2)cc1	KCNK3 inh -10.8 | KCNK3 inh conf 130.3 | KCNK3 noninduced 0.115
CCOC(=O)c1sc(NC(=O)Nc2ccc(Cl)cc2)nc1C	none
Cc1ccc2c(CN(C)Cc3cccc(F)c3)cc(=O)oc2c1	none
CC1=C(C(=O)OC2CCCCCC2)C(c2ccc(C)o2)C2=C(CCCC2=O)N1 (stereo not drawn)	none
COc1cc(C(=O)Nc2ccc3c(c2)ncn3C(C)(C)C)cc(OC)c1OC	KCNK3 inh -9.3 | KCNK3 inh conf 75 | KCNK3 noninduced inactive
CCOC(=O)C1=C(C)N=c2s/c(=C/c3cccc([N+](=O)[O-])c3O)c(=O)n2C1c1ccccc1 (stereo not drawn)	KCNK3 inh -12.2, KCNQ1 block 13 | KCNK3 inh conf 124.0 | KCNK3 noninduced 0.103
CN(C)CCCNC(=O)c1ccccn1	none
CC(=O)OC(COc1cccc(C)c1)Cn1cnc2ccccc21 (stereo not drawn)	KCNK3 inh -9.4 | KCNK3 inh conf 126 | KCNK3 noninduced 0.16
COc1ccc(/C=N/NC(=O)c2cc(-c3ccccc3OC)nc3ccccc23)cc1COC(C)=O	KCNK3 inh -11 | KCNK3 inh conf 97 | KCNK3 noninduced inactive
CSc1ccc(CN(C)C(C)C(=O)Nc2ccc(F)c(F)c2F)cc1 (stereo not drawn)	none
Cc1cccc(C(=O)O/N=C(\c2ccccc2)c2cccnc2)c1	KCNK3 inh -8.89 | KCNK3 inh conf 102.3 | KCNK3 noninduced inactive
COCCNC(=O)c1ccccc1NC(=O)Cc1ccccc1[N+](=O)[O-]	KCNK3 inh -9.87 | KCNK3 inh conf inactive | KCNK3 noninduced inactive
COc1ccccc1OCCC(=O)OCC(=O)Nc1ccc2c(c1)OCO2	none (no result: KCNQ1 block, KCNK9 block, KCNQ1 pot, Kir21 inh, hERG rescue)
CCN1CCN(S(=O)(=O)c2ccc(Cl)c(C(=O)N(C)Cc3ccco3)c2)CC1	none (no result: KCNQ1 block, KCNK9 block, KCNQ1 pot, Kir21 inh, hERG rescue)
COc1ccc(/C=C/C(=O)OCc2cccc([N+](=O)[O-])c2)cc1	KCNK3 inh -9.59 | KCNK3 inh conf 95.3 | KCNK3 noninduced 0.14
CCOC(=O)c1cc(S(=O)(=O)NCCc2ccccc2)cn1C	none
O=C(C(Cc1ccccc1)n1cccc1)N1CCN(Cc2ccccc2)CC1 (stereo not drawn)	none
O=C(Nc1ccc2c(c1)Cc1ccccc1-2)c1ccc(Br)o1	KCNK3 inh -10.1 | KCNK3 inh conf 86.0 | KCNK3 noninduced inactive
